# Measurements as given in ChEMBL document CHEMBL1153955, “Indolylarylsulfones bearing natural and unnatural amino acids. Discovery of potent inhibitors of HIV-1 non-nucleoside wild type and resistant mutant strains reverse transcriptase and coxsackie B4 virus” (J Med Chem, 2009).
# Columns and labels:
# [1] = system: Vesicular stomatitis virus; test: Antiviral activity against VSV in human HEL cells assessed as protection against virus-induced cytopathicity; type: functional, organism-based
# [2] = system: Coxsackievirus B4; test: Antiviral activity against Coxsackievirus B4 in african green monkey Vero cells assessed as protection against virus-induced cytopathicity; type: functional, organism-based; settings: Enterovirus B
# Outline: (§1)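 Confluent cell monolayers inoculated with 100 CCID₅₀ virus. After 1-2 h adsorption, residual virus removed and cultures incubated with varying compound concentrations. Cytopathicity scored once it reached completion in untreated infected controls. EC₅₀ = dose reducing virus-induced cytopathogenicity by 50%.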
# [3] = system: Respiratory syncytial virus; test: Antiviral activity against RSV Long in human HeLa cells assessed as protection against virus-induced cytopathicity; type: functional, organism-based; outline: as §1
# [4] = system: Human alphaherpesvirus 1; test: Antiviral activity against thymidine kinase deficient and acyclovir resistant HSV1 KOS in human HEL cells assessed as protection against virus-induced cytopathicity; type: functional, organism-based; settings: Human alphaherpesvirus 1, KOS
# [5] = target: Human immunodeficiency virus type 1 reverse transcriptase (Human immunodeficiency virus 1, UniProt Q72547); test: Inhibition of HIV1 reverse transcriptase p66/p51; settings: read-out: IC50
# [6] = system: Influenza A virus; test: Antiviral activity against influenza H1N1 virus in MDCK cells assessed as reduction of virus-induced cytopathicity by MTS method; type: functional, organism-based; settings: Influenza A virus, H1N1, MDCK
# [7] = system: Human alphaherpesvirus 2; test: Antiviral activity against HSV2 G in human HEL cells assessed as protection against virus-induced cytopathicity; type: functional, organism-based; settings: Human alphaherpesvirus 2, strain G; outline: as §1
# [8] = Cytotoxicity against african green monkey Vero cells assessed as drug level causing microscopically detectable alteration of normal cell morphology after 3 days; type: cell-based; settings: chlorocebus sabaeus
# Outline: (§2)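 Serial compound dilutions added to confluent HeLa or Vero monolayers. MCC = minimum concentration causing microscopically detectable alteration of cell morphology after 3 days of incubation.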
# [9] = system: Human immunodeficiency virus 2; test: Antiviral activity against HIV2 ROD in human CEM cells assessed as protection against virus-induced cytopathicity after 4 days; type: functional, organism-based; settings: Human immunodeficiency virus 2, ROD, CCRF-CEM, 96 h
# Outline: (§3)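 CEM cells (~3 × 10⁵ cells/mL) infected with ~100 CCID₅₀ per mL of HIV-1 (IIIB) or HIV-2 (ROD), then seeded into wells containing compound dilutions. After 4 days at 37 °C, syncytium (giant cell) formation was examined microscopically. EC₅₀ = concentration protecting CEM cells from HIV cytopathicity by 50%.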
# [10] = system: Vesicular stomatitis virus; test: Antiviral activity against VSV in human HeLa cells assessed as protection against virus-induced cytopathicity; type: functional, organism-based
# [11] = system: L1210; test: Antiproliferative activity against mouse L1210 cells after 2 days; type: cell-based; settings: L1210, 48 h
# Outline: (§4)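 Cells seeded at 5 × 10⁴ to 7.5 × 10⁴ cells/200 µL with or without serial compound dilutions; incubated at 37 °C for 2 days (L1210) or 3 days (Molt4/C8, CEM). Cell numbers counted with a Coulter counter. CC₅₀ = concentration reducing proliferation by 50% versus untreated controls, read from plots of cell number (% of control) against concentration. Means of at least two independent experiments.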
# [12] = Cytotoxicity against human HeLa cells assessed as drug level causing microscopically detectable alteration of normal cell morphology after 3 days; type: cell-based; outline: as §2
# [13] = Cytotoxicity against feline CRFK cells by MTS assay; type: cell-based, Felis catus; settings: cat
# [14] = system: Influenza B virus; test: Antiviral activity against influenza B virus in MDCK cells assessed as reduction of virus-induced cytopathicity by visual cytopathic effect scoring method; type: functional, organism-based
# [15] = system: Human alphaherpesvirus 1; test: Antiviral activity against HSV1 KOS in human HEL cells assessed as protection against virus-induced cytopathicity; type: functional, organism-based; settings: Human alphaherpesvirus 1, KOS
# [16] = system: Influenza A virus; test: Antiviral activity against influenza H1N1 virus in MDCK cells assessed as reduction of virus-induced cytopathicity by visual cytopathic effect scoring method; type: functional, organism-based
# [17] = system: Feline coronavirus; test: Antiviral activity against Feline coronavirus in feline […] cells assessed as inhibition of virus-induced cytopathicity; type: functional, organism-based; settings: Alphacoronavirus 1
# [18] = system: Human immunodeficiency virus 1; test: Antiviral activity against HIV1 3B in human CEM cells assessed as protection against virus-induced cytopathicity after 4 days; type: functional, organism-based; settings: Human immunodeficiency virus 1, 3B, CCRF-CEM, 96 h; outline: as §3
# [19] = system: Vaccinia virus; test: Antiviral activity against Vaccinia virus Lederle in human HEL cells assessed as protection against virus-induced cytopathicity; type: functional, organism-based; settings: Orthopoxvirus vaccinia
# [20] = system: Influenza A virus H3N2; test: Antiviral activity against influenza H3N2 virus in MDCK cells assessed as reduction of virus-induced cytopathicity by visual cytopathic effect scoring method; type: functional, organism-based
# [21] = system: Influenza B virus; test: Antiviral activity against influenza B virus in MDCK cells assessed as reduction of virus-induced cytopathicity by MTS method; type: functional, organism-based
# [22] = Antiproliferative activity against human Molt4/C8 cells after 3 days; type: cell-based; settings: MOLT-4, 72 h; outline: as §4
# [23] = system: Sindbis virus; test: Antiviral activity against Sindbis virus in african green monkey Vero cells assessed as protection against virus-induced cytopathicity; type: functional, organism-based; outline: as §1
# [24] = system: Human respirovirus 3; test: Antiviral activity against Parainfluenza virus type 3 in african green monkey Vero cells assessed as protection against virus-induced cytopathicity; type: functional, organism-based; settings: Human respirovirus 3, Vero; outline: as §1
# [25] = system: Punta Toro virus; test: Antiviral activity against Punta Toro virus in african green monkey Vero cells assessed as protection against virus-induced cytopathicity; type: functional, organism-based; outline: as §1
# [26] = target: Human immunodeficiency virus type 1 reverse transcriptase (Human immunodeficiency virus 1, UniProt Q72547, L100I); test: Inhibition of HIV1 reverse transcriptase p66/p51 L100I mutant; settings: read-out: IC50
# Outline: (§5)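 Substrate was 0.5 µg poly(rA)/oligo(dT) 10:1 (0.3 µM 3′-OH ends) with 10 µM [³H]dTTP, at 37 °C. Acid-precipitable radioactivity was counted on GF/C filters after TCA washes.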
# [27] = system: CCRF-CEM; test: Antiproliferative activity against human CEM cells after 3 days; type: cell-based; settings: 72 h; outline: as §4
# [28] = target: Human immunodeficiency virus type 1 reverse transcriptase (Human immunodeficiency virus 1, UniProt Q72547, K103N); test: Inhibition of HIV1 reverse transcriptase p66/p51 K103N mutant; settings: read-out: IC50; outline: as §5
# [29] = system: Felid alphaherpesvirus 1; test: Antiviral activity against Feline herpesvirus in feline […] cells assessed as inhibition of virus-induced cytopathicity; type: functional, organism-based
# [30] = system: Mammalian orthoreovirus 1; test: Antiviral activity against Reovirus 1 in african green monkey Vero cells assessed as protection against virus-induced cytopathicity; type: functional, organism-based; settings: Mammalian orthoreovirus 1, Vero; outline: as §1
# [31] = target: Human immunodeficiency virus type 1 reverse transcriptase (Human immunodeficiency virus 1, UniProt Q72547, Y181I); test: Inhibition of HIV1 reverse transcriptase p66/p51 Y181I mutant; settings: read-out: IC50; outline: as §5
# [32] = system: Influenza A virus H3N2; test: Antiviral activity against influenza H3N2 virus in MDCK cells assessed as reduction of virus-induced cytopathicity by MTS method; type: functional, organism-based
# [33] = system: Coxsackievirus B4; test: Antiviral activity against Coxsackievirus B4 in human HeLa cells assessed as protection against virus-induced cytopathicity; type: functional, organism-based; settings: Enterovirus B; outline: as §1
# [34] = Cytotoxicity against human HEL cells assessed as drug level causing microscopically detectable alteration of normal cell morphology after 3 days; type: cell-based
# [35] = Cytotoxicity against MDCK cells assessed as drug level causing microscopically detectable alteration of normal cell morphology; type: cell-based, Canis lupus familiaris; settings: dog
# [36] = Cytotoxicity against MDCK cells by MTS assay; type: cell-based, Canis lupus familiaris; settings: dog
Compound,EC50 [1] [µM],EC50 [2] [µM],EC50 [3] [µM],EC50 [4] [µM],IC50 [5] [µM],EC50 [6] [µM],EC50 [7] [µM],MCC at 72 h [8] [µM],EC50 [9] [µM],EC50 [10] [µM],IC50 [11] [µM],MCC at 72 h [12] [µM],CC50 [13] [µM],EC50 [14] [µM],EC50 [15] [µM],EC50 [16] [µM],EC50 [17] [µM],EC50 [18] [µM],EC50 [19] [µM],EC50 [20] [µM],further results
Cc1cc(C)cc(S(=O)(=O)c2c(C(=O)NC(C)CS(N)(=O)=O)[nH]c3ccc(Cl)c(F)c23)c1 (stereo not drawn),> 4,12,> 4,> 4,0.036,> 4,> 4,100,> 10,> 4,18,20,15,> 4,> 4,> 4,> 4,0.0039,> 4,> 4,EC50 [21]: > 4 µM; IC50 [22]: 12 µM; EC50 [23]: 20 µM; EC50 [24]: > 20 µM; EC50 [25]: > 20 µM; IC50 [26]: 0.267 µM; IC50 [27]: 16 µM; IC50 [28]: 0.003 µM; EC50 [29]: > 4 µM; EC50 [30]: > 20 µM; IC50 [31]: > 40 µM; EC50 [32]: > 4 µM; EC50 [33]: > 4 µM; MCC at 72 h [34]: 20 µM; MCC [35]: 20 µM; CC50 [36]: 7.3 µM
Cc1cc(C)cc(S(=O)(=O)c2c(C(=O)NCCS(N)(=O)=O)[nH]c3ccc([N+](=O)[O-])cc23)c1,> 4,> 20,20,> 4,0.061,> 4,> 4,100,> 10,≥ 100,408,≥ 100,> 100,> 4,> 4,> 4,> 100,0.0027,> 4,> 4,EC50 [21]: > 4 µM; IC50 [22]: 244 µM; EC50 [23]: > 20 µM; EC50 [24]: > 20 µM; EC50 [25]: > 20 µM; IC50 [26]: 0.388 µM; IC50 [27]: 200 µM; IC50 [28]: 0.787 µM; EC50 [29]: > 100 µM; EC50 [30]: > 20 µM; IC50 [31]: > 40 µM; EC50 [32]: > 4 µM; EC50 [33]: ≥ 20 µM; MCC at 72 h [34]: 20 µM; MCC [35]: 20 µM; CC50 [36]: 32.7 µM
Cc1cc(C)cc(S(=O)(=O)c2c(C(N)=O)[nH]c3ccc(Cl)cc23)c1,> 100,> 100,> 100,> 100,0.0003,> 100,> 100,> 100,> 2,> 100,≥ 500,> 100,> 100,> 100,> 100,> 100,> 100,0.0011,> 100,> 100,EC50 [21]: > 100 µM; IC50 [22]: 20 µM; EC50 [23]: > 100 µM; EC50 [24]: > 100 µM; EC50 [25]: > 100 µM; IC50 [26]: 0.06 µM; IC50 [27]: 301 µM; IC50 [28]: 0.003 µM; EC50 [29]: > 100 µM; EC50 [30]: > 100 µM; IC50 [31]: 0.14 µM; EC50 [32]: > 100 µM; EC50 [33]: > 100 µM; MCC at 72 h [34]: > 100 µM; MCC [35]: > 100 µM; CC50 [36]: > 100 µM
